# High-throughput results as filed in PubChem.
# NSD2 HMT inh: NSD2 (human) methyltransferase inhibition; inhibition, % at 12.5 µM; AID 743445; O96028; NSD2 peptide methylation, AlphaScreen, 120 min; hit rate 0.54% among 310,000; in the data active = inhibition above about 50%
# Target sequence (O96028 whole entry, looked up): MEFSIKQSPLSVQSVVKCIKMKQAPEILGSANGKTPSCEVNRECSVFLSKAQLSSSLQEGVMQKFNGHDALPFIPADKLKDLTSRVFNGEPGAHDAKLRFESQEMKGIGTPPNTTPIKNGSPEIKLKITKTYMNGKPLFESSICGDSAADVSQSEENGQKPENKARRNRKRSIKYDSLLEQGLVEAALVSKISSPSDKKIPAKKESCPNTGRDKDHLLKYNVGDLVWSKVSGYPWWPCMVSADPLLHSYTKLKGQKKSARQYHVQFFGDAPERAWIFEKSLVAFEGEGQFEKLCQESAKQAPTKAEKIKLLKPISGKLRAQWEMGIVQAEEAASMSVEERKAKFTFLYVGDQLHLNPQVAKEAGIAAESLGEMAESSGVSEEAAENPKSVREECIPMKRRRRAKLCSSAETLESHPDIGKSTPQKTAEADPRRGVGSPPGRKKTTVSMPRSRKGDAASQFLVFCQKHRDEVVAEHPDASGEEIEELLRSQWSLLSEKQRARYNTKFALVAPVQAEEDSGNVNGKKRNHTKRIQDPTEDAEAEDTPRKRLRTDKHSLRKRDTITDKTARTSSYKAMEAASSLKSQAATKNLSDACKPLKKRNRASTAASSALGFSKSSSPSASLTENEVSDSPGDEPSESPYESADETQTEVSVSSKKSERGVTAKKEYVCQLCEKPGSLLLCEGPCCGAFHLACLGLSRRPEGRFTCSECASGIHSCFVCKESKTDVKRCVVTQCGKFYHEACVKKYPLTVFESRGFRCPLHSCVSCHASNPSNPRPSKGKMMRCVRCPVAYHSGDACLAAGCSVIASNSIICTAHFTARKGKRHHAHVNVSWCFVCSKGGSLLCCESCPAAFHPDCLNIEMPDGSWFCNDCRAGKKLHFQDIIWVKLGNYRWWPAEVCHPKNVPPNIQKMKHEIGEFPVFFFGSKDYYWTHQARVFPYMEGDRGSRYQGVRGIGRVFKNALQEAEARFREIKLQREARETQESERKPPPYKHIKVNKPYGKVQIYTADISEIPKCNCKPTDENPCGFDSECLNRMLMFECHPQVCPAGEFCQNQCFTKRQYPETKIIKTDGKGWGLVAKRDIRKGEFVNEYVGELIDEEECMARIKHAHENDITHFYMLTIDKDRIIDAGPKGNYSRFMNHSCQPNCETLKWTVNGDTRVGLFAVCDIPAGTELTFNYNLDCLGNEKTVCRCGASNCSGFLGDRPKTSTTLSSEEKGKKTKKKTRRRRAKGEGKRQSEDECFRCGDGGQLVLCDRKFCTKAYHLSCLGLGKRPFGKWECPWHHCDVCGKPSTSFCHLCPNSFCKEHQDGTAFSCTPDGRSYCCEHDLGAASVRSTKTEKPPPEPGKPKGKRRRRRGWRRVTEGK
# Casp6 inh: blocks human caspase-6 cleavage activity | hit rate 0.53% among 350,000 | P55212 | purified caspase-6, Z-VEID-R110 cleavage fluorescence | inhibition, % at 12.5 µM;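 active = mean inhibition across replicates at least about 35%, with every replicate also reaching that limit, limit read from the data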;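 note: 0% = median of neutral control wells and 100% = no fluorescence left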
# MITF act: increases MITF-driven TRPM1 promoter luciferase signal. activation, % at 12.5 µM. AID 588334. hit rate 0.75% among 300,000. SK-MEL-5 TRPM1-promoter luciferase, 24 h; % of positive control, neutral wells = 0;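 active = mean activation of at least 80% with every replicate also reaching 80%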;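 note: 0% = neutral control wells and 100% = parthenolide positive control wells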
# XiGFP reactiv: activators of X-chromosome reactivation in mouse fibroblasts | activation, % at 7.58 µM | XiGFP mouse fibroblasts, % GFP-positive cells imaging, 3 d; cells co-treated with 5-aza-dC sensitizer; scaled so ellipticine positive control = 100% | hit rate 0.055% among 360,000;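 active = mean normalized replicate activation at least 10% and every replicate at or above 10%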;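 note: 0% = median of on-plate neutral control wells and 100% = ellipticine 6 µM median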
#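 Assay system: SV40-immortalized XiGFP fibroblast cells, line 68-5-11; buffer or medium: DMEM plus 5-aza-dC sensitizer; compound: one concentration, pinned; timing: compounds 3 days, fix/stain 15 min at room temperature; benchmarks: positive control ellipticine, 6 µM final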
# Wnt bcat act: activates Wnt/beta-catenin signaling in a reporter cell assay. AID 743398. activator, plate reader. hit rate 1.2% among 300,000. activation, % at 9.35 µM; in the data active = activation above about 30%, passing the limit was not always enough;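 note: 0% = neutral control wells and 100% = positive control wells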
# esBAF inh: inhibitors of esBAF chromatin remodeling in mouse ES cells | Bmi1-luciferase knock-in reporter, 24 h; 100% = twice the neutral-well signal | hit rate 2% among 350,000 | reporter increase, % at 12.5 µM | AID 602393; in the data active = activation above about 40%;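 note: 0% = median of the plate's neutral control wells and 100% = double that signal; a rise in the Bmi1 reporter signal indicates esBAF inhibition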
# * hit, by the source's call; · = no result shown. Most compounds without a hit are left out; they make up all but 3% or so of the library.
SMILES,NSD2 HMT inh,Casp6 inh,MITF act,XiGFP reactiv,Wnt bcat act,esBAF inh
Cc1ccc(C2/C(=C(\O)c3cnn(-c4ccccc4)c3C)C(=O)C(=O)N2CCN(C)C)o1 (centres undefined),·,·,·,·,-2,48*
CC(C)NC(=O)N(C)C[C@H]1Oc2c(NC(=O)Cn3cnnn3)cccc2C(=O)N([C@H](C)CO)C[C@@H]1C,·,·,·,-1,·,·
C[C@H]1CN([C@@H](C)CO)C(=O)c2cccc(NC(=O)c3nc4ccccc4s3)c2O[C@H]1CN(C)CC1CC1,·,-1,·,0,·,2
O=C(OCC(=O)c1cccs1)c1ccccc1,-2,·,25,·,0,47*
COc1ccc(NC(=O)/C(C#N)=C\c2ccc(N3CCOCC3)o2)cc1,-1,·,41,0,9,·
O=C(c1ccco1)N1CCN(C(=O)c2ccco2)C1=S,1,1,-6,0,-8,·
Cc1ccc(NC(=O)Nc2cccc3ccccc23)cc1,0,-2,8,0,3,29
O=C(C[C@H]1C=C[C@H](NC(=O)C2CC2)[C@@H](CO)O1)Nc1nccs1,·,0,·,0,·,-4
COc1cccc(CNC(=O)C[C@H]2CC[C@@H](NS(=O)(=O)c3ccccc3OC)[C@@H](CO)O2)c1,·,1,·,0,·,2
Fc1cccc(CSc2ncnc3c2ncn3C2CCCCO2)c1 (centres undefined),1,1,98*,0,-1,83*
CC1Cc2ccccc2N1C(=O)CSc1nc2ccccc2s1 (centres undefined),-1,1,-5,0,11,·
Cc1nnsc1C(=O)Nc1cc(Cl)ccc1Cl,-1,·,·,·,42*,7
O=C(N/N=C1\CCc2ccccc21)c1ccncc1,-2,0,60,0,20,·
Cn1cccc1C(=O)N/N=C/c1c(Cl)cccc1Cl,-2,-3,92*,0,28,24
CCSc1nnc(NC(=O)C2CCCCC2)s1,19,·,·,·,·,44*
CC(C)Cc1ccc(CN2C(C)C(=O)N(Cc3cn(Cc4ccco4)nn3)CCS2(=O)=O)cc1 (centres undefined),·,46*,·,·,8,-8
C[C@@H]1CCCCO[C@H](CN(C)Cc2ccc(C(=O)O)cc2)[C@@H](C)CN([C@@H](C)CO)C(=O)c2cc(NC(=O)Nc3ccc4c(c3)OCO4)ccc2O1,·,0,·,-1,·,-3
Cc1noc(C)c1C(=O)Nc1nc2ccc(Cl)cc2s1,1,4,50,0,11,31
O=C(CCl)N1CCN(S(=O)(=O)c2ccc3ccccc3c2)CC1,·,74*,-22,0,0,-21
O=c1c2ccccc2nnn1Cc1ccc2ccccc2c1,-3,2,9,73*,3,·
OC1CCCN(CC(O)COC(c2ccccc2)c2ccccc2)C1 (centres undefined),2,3,3,0,3,-2
N#CCSc1nnc(-c2c[nH]c3ccccc23)o1,0,1,1,1,-1,·
CCC(=O)Nc1cccc(NC(=S)NC(=O)c2ccccc2)c1,1,2,48,0,·,·
Oc1c(C=Nc2ccccc2)sc2ccccc12,4,3,17,0,-1,·
CC(=O)c1cnc2c(-c3ccc(Cl)cc3)cnn2c1C,0,·,73,·,·,75*
SMILES,NSD2 HMT inh,Casp6 inh,MITF act,XiGFP reactiv,Wnt bcat act,esBAF inh
O=Cc1c[nH]c2ccc(OCc3ccccc3)cc12,-1,1,17,0,6,9
CC1=C(C(=O)N(C)C)CC(CC(=O)NC2CCCCC2)C(=O)N1CCC1=CCCCC1 (centres undefined),·,0,·,0,-2,70*
FC(F)(F)c1cccc(-c2cc3nc(NC4CCCCC4)ccn3n2)c1,1,0,·,0,-2,43*
CCOc1ccc(CCNC(=O)CCS(=O)(=O)c2ccc(OC)cc2)cc1OCC,21,38*,12,0,-8,·
O=C(Cc1ccc(O)cc1)NC1CCCCCC1,-6,-2,90*,0,16,36
CC1CN(C2=NC(=O)/C(=C3/C(=O)N(Cc4ccc(F)cc4)c4ccccc43)S2)CC(C)O1 (centres undefined),1,-4,·,0,-2,·
COc1ccc(C(=O)Nc2ccc3c(c2)OCCO3)cc1Br,-4,0,·,0,2,48*
CSc1n[nH]c(-c2ccc(C(F)(F)F)cc2)n1,-1,-2,41,0,21,41*
O=C(Nc1ccc2c(c1)OCO2)c1cc(C2CCCCN2S(=O)(=O)c2cccs2)on1 (centres undefined),0,-2,·,0,-3,26
Cc1sc2ncn(/N=C/c3ccco3)c(=O)c2c1C,1,3,13,0,22,49*
CCOC(=O)c1cnn(-c2ccc(C)cc2)c1N,-1,·,77,·,44*,56*
CC1(C)CCC(=O)N2CC[C@H]3C[C@H](OC(=O)Nc4ccc5c(c4)OCO5)C[C@@H]1[C@H]32,·,7,104*,0,14,38
OC[C@H]1O[C@@H](c2nc(-c3ccc(Br)cc3)no2)C[C@@H]1O,·,-3,·,0,27,30
CCOC(=O)C1(Cc2ccccc2)CCCN(C(=O)c2cnn(CC)c2)C1 (centres undefined),-2,-1,91*,0,24,65*
Nc1c(C(=O)c2ccc(Br)s2)oc2ccccc12,-1,·,30,·,35*,74*
O=C(O)Cc1ccc(C(=O)c2ccccc2)s1,2,·,5,·,-1,-6
CC(C)=C1C(=O)NN(c2ccc(F)c(Cl)c2)C1=O,4,68*,11,·,0,5
Cc1noc(C)c1S(=O)(=O)Nc1ccc2c(c1)C(=O)N([C@@H](C)CO)C[C@@H](C)[C@@H](CN(C)S(=O)(=O)c1ccc(F)cc1)O2,·,0,·,-1,·,5
COc1ccc(-c2nnc(N(C)C(=O)c3cccnc3)s2)cc1,7,·,36,·,41*,36
FC(F)(F)c1cc(Cl)c2nnc(-c3cccnc3)n2c1,0,0,4,0,0,·
CC(=O)Nc1ccc(NC(=O)c2ccco2)cc1,6,·,30,·,·,12
CC(C)(C)Cc1nnc(NC(=O)CSc2ccccc2)s1,3,4,·,0,17,72*
COC(=O)c1cccc(NC(=O)NC(=O)c2ccccc2Cl)c1,-1,2,-58,0,19,·
O=C1Nc2cccnc2N(C(=O)CCl)c2ccccc21,12,47*,-40,0,-2,-1
C[C@H]1CCCCO[C@@H](CN(C)Cc2ccc(C(=O)O)cc2)[C@@H](C)CN([C@@H](C)CO)C(=O)c2cc(NS(=O)(=O)c3ccccc3)ccc2O1,·,·,·,0,·,-1
